Screens deposited in PubChem by Sanford-Burnham Center for Chemical Genomics.
Compounds with a hit are over-represented: about 0.79% of the library has one in this group of screens.
bIAP act – bovine intestinal alkaline phosphatase activators, primary screen, biochemical, bovine IAP, CDP-star luminescence; alkaline phosphatase, intestinal [Bos taurus]; purified bovine IAP, 30 min; hits give high values; fold of DMSO-control signal, blank-subtracted; activation factor at 20 µM; 200,000 tested, 0.17% active;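 active means activation factor of 2 or more at 20 µM, a signal rise over negative controls twice the positive control's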
bIAP inhibitor – bovine intestinal alkaline phosphatase inhibitors, primary screen, selectivity assay for TNAP inhibitor project, biochemical, bovine IAP, CDP-star luminescence; 190,000 tested, under 10 active; inhibition, % at 20 µM; purified bovine IAP, 30 min; alkaline phosphatase, intestinal [Bos taurus];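 active means over 50% inhibition of intestinal alkaline phosphatase at 20 µM in the single-dose screen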
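System: purified bovine intestinal alkaline phosphatase (IAP) enzyme; Input: IAP diluted 1/65,000,000 in the well; Measured by: CDP-star luminescence signal; Compound dosing: 20 µM single dose; Incubation: 30 min reaction at room temperature.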
mIAP activ – activators of mouse IAP, primary screen, biochemical, luminescence, uHTS; activation factor at 10 µM; 330,000 tested, 0.24% active; muIAP, CDP-Star luminescence, 30 min; hits give high values; 1 = vehicle-only enzyme signal, 0 = enzyme-free wells; AID 2805, 2010;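 active means activation factor of at least 2 at 20 µM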
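Assay system: mouse IAP enzyme / Compound: DMSO-dissolved test compounds / Timing: 30 min, room temperature / Measured by: luminescence from enzymatic CDP-Star hydrolysis / Control set: DMSO-only wells, enzyme-free buffer wells as negative control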
hIAP act – human IAP activators, primary screen, biochemical, luminescence, uHTS | 330,000 tested, 0.16% active | purified human IAP, CDP-Star luminescence, 30 min; hits give high values; 1 = vehicle-only enzyme, 0 = enzyme-free background | AID 2524, 2010 | activation factor at 10 µM;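 active means activation factor of the enzyme at least 2-fold when tested at 20 µM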
Target sequence (P09923 whole entry, looked up): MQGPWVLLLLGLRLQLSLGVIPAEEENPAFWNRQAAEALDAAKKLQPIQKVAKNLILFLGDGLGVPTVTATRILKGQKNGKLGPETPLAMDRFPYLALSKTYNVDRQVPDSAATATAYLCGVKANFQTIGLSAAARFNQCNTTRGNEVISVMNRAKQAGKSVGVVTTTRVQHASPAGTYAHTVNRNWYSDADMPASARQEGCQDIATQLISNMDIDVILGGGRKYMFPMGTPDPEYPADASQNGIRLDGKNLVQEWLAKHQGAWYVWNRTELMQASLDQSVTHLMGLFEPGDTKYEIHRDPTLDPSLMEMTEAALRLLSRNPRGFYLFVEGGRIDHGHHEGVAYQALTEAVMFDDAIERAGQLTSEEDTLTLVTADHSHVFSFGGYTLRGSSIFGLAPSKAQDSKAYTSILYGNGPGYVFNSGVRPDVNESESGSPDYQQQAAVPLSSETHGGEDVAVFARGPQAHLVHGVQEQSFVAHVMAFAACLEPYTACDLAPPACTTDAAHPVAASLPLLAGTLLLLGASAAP
mIAP block – inhibitors of mouse IAP, primary screen, biochemical, luminescence, uHTS; purified mouse IAP, CDP-Star luminescence, 30 min; 330,000 tested, 0.2% active; intestinal alkaline phosphatase [Mus musculus]; inhibition, % at 10 µM;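 active means inhibition of at least 40% at 10 µM in the primary screen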;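 further: plate controls were DMSO with enzyme for no effect and no enzyme wells for full effect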
hIAP inh – human IAP inhibitors, primary screen, biochemical, luminescence, uHTS; purified IAP, CDP-Star luminescence, 30 min; inhibition, % at 10 µM; 330,000 tested, 0.12% active; AID 2544, 2010;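 active means inhibition reaching a set limit with compound at 10 µM in the primary screen, cut at about 35% in these data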;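 further: plate controls were DMSO wells with enzyme for no effect and no-enzyme buffer wells for full effect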
hIAP act conf – human IAP activators, confirmation, biochemical, luminescence, single concentration, uHTS hits; activation (%Activity, negative = activation), % at 8.3 µM; AID 434926, 2010; shares compounds with hIAP act; 880 tested, 10% active; purified IAP, CDP-Star luminescence, 30 min; hits give low values;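 active means at least twofold enzyme activation in any of six single-dose repeats, which the averaged readout prints as negative percent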
* hit, by the source's call; i = inactive; . = not tested or not shown.

SMILES | bIAP act | bIAP inhibitor | mIAP activ | hIAP act | mIAP block | hIAP inh | hIAP act conf
CCCC(=O)NC(=S)Nc1ccc(N2CCN(C(=O)c3cccs3)CC2)cc1 | 0.9 | 8 | 0.82 | 0.95 | 18 | 4 | .
Cc1nc2cc(NCc3nc4ccccc4n3Cc3ccccc3)ccc2n1C | 1.5 | -53 | 1 | 1.2 | -1 | -16 | .
Cc1c(NC(=O)c2cc(S(=O)(=O)N3CCCCC3)ccc2Cl)c(=O)n(-c2ccccc2)n1C | . | . | 0.97 | 1.2 | 3 | -18 | .
CC(C(=O)Nc1ccc(Cl)cc1)N1C(=O)NC2(CCCC2)C1=O (configuration not stated) | . | . | 1 | 0.87 | -1 | 13 | .
C[C@@H]1O[C@@H](O[C@@H]2C(=O)c3c(O)cc(O)cc3O[C@H]2c2ccc(O)c(O)c2)[C@H](O)[C@H](O)[C@H]1O | . | . | 0.86 | 0.65 | 14 | 35* | -43
COc1cc(C2c3c(-c4cc(Cl)c(C)cc4O)n[nH]c3C(=O)N2Cc2cccnc2)ccc1O (configuration not stated) | 1 | -4 | 0.94 | 1.8 | 6 | -82 | .
CC(=Nc1ccc(O)cc1)c1sc2ccccc2c1O | 0.9 | 14 | 0.87 | 0.91 | 13 | 9 | .
Cc1cc(C)n2nc(CC(=O)NNC(=O)COc3cccc(C)c3C)nc2n1 | . | . | 0.91 | 2.1* | 10 | -106 | -26
CCN1C(=O)[C@H]2[C@@H](c3ccc(-c4cccc(Cl)c4)cc3)N[C@@](C)(C(=O)OC)[C@H]2C1=O | . | . | 0.89 | 1 | 11 | -2 | .
CC(C)(C)NC(=O)COc1ccc(CNCc2cccs2)cc1 | 0.9 | 5 | 1.2 | 1.1 | -18 | -14 | .
CC(C)c1ccc(NC(=O)NC2(C(=O)NCc3cccnc3)CCCCC2)cc1 | . | . | 1.5 | 1.7 | -53 | -72 | .
CN(Cc1cccnc1)C(=O)c1cc(COc2ccc3c(c2)CCCC3)on1 | . | . | 0.9 | 1 | 10 | 0 | .
Cc1[nH]n(-c2nc(-c3ccccc3F)cc(=O)[nH]2)c(=O)c1CCO | 0.7 | 32 | 0.88 | 0.28 | 12 | 72* | -40*
CC(C)(C)c1cccc(C2(O)C(=O)c3ccccc3C2=O)c1O | . | . | 0.95 | 0.42 | 5 | 58* | 5
CC(=O)c1n[nH]nc1Nc1nc(C)cc(C)n1 | 0.7 | 35 | 1.1 | 2.2* | -8 | -123 | 0
COC(=O)c1nnn(-c2nonc2N)c1CSc1nc2ccccc2o1 | 1 | -1 | 0.94 | 3.3* | 6 | -227 | 0
Cc1cccc(NC(=O)c2cc(-c3cc(C)c(C)cc3O)n[nH]2)c1 | . | . | 1 | 1.8 | -2 | -78 | .
O=C(CNS(=O)(=O)c1ccccc1)NNC(=O)C(Cl)Cl | 1.3 | -34 | 0.75 | 2.2* | 25 | -123 | -6
CC(Oc1ccc(F)cc1Br)c1nc2ccccc2c(=O)[nH]1 (configuration not stated) | . | . | 0.88 | 0.86 | 12 | 14 | .
COc1ccccc1N1CCN(C(=O)c2cccc(S(=O)(=O)N3CCCCCC3)c2)CC1 | . | . | 1.1 | 1.2 | -12 | -17 | .
CC(=O)Nc1nc(-c2ccc(Br)s2)cs1 | 0.6 | 38 | 0.92 | 2.2* | 8 | -120 | 6
Cc1ccc(C)c(NC(=O)c2cc(-c3cc(C)ccc3O)n[nH]2)c1 | . | . | 1.1 | 2.2* | -12 | -121 | -58
O=C(C1CCCN(S(=O)(=O)c2ccc(Br)cc2)C1)N1CCN(Cc2ccccc2)CC1 (configuration not stated) | . | . | 1.1 | 1 | -7 | -4 | .
CCN(CC)c1ccc(S(=O)(=O)N2CCOCC2)cc1NC(=O)CNCc1ccccc1 | . | . | 1.1 | 1.3 | -11 | -26 | .
CCc1cc2ccc(C)cc2nc1SCC(=O)N1CCN(C(=O)c2ccco2)CC1 | 0.9 | 6 | 0.91 | 2.1* | 9 | -105 | -37
SMILES | bIAP act | bIAP inhibitor | mIAP activ | hIAP act | mIAP block | hIAP inh | hIAP act conf
C[C@H](CO)N1C[C@H](C)[C@@H](CN(C)S(=O)(=O)c2ccccc2)Oc2ccc(NC(=O)C3CCCCC3)cc2C1=O | . | . | 1.2 | 1 | -24 | -4 | .
Cc1ccc(SCCNC(=S)Nc2cc(C)ccc2C)cc1 | 0.4 | . | 1.5 | 1 | -54 | -3 | .
CC(=O)Nc1nc(-c2cccc3ccccc23)cs1 | . | . | 0.93 | 1.1 | 7 | -14 | .
COc1ccc(NC(=O)c2cc(-c3ccc(C)cc3O)n[nH]2)c(OC)c1 | . | . | 0.98 | 2.1* | 2 | -106 | -37
Cc1ccc(S(=O)(=O)Nc2ccc(S(=O)(=O)NCC3CCCO3)cc2)cc1 (configuration not stated) | . | . | 0.91 | 1.1 | 9 | -9 | .
CCN(CC)c1ccc(/C=N/NC(=O)c2nnn(-c3nonc3N)c2C(C)C)c(O)c1 | . | . | 0.86 | 2* | 14 | -100 | 32
CC(C)(C)OC(=O)N1CCC(NC(=O)c2[nH]cnc2C(=O)Nc2ccon2)CC1 | . | . | 0.83 | 2.7* | 17 | -174 | 37
O=C(Cn1nnc2ccccc2c1=O)NCCc1ccc(Cl)cc1Cl | 0.9 | 14 | 0.91 | 0.63 | 9 | 37* | 8
COc1ccc(N2CCN(C(=O)CCC(=O)NNc3nc4ccccc4c4nc(C)nn34)CC2)cc1 | . | . | 0.99 | 2 | 1 | -99 | .
O=C(N/N=C/c1ccco1)c1cc(-c2ccc3ccccc3c2)n[nH]1 | 1.4 | -42 | 0.96 | 2.1* | 4 | -108 | -15
COc1ccc(S(=O)(=O)NNC(=O)C(=O)NNc2ccccn2)cc1 | . | . | 0.85 | 3* | 15 | -202 | 6
Cn1cc([N+](=O)[O-])c(C(=O)n2cccn2)n1 | . | . | 1.1 | 1.1 | -6 | -6 | .
Cc1cc(C)cc(CC(Cc2nc3ccccc3[nH]2)c2nc3ccccc3[nH]2)c1 (configuration not stated) | 5.2* | -422 | 1.4 | 2.1* | -38 | -112 | -323*
CCn1cc(CN2CCN(C)C(CCO)C2)c2ccccc21 (configuration not stated) | . | . | 1 | 2.8* | -2 | -185 | 29
